In brackets after ≈: the same amount, converted by molar mass. Activity calls are given as the source filed them.

What all share (format): functional
Test [1] concerns Porphyromonas gingivalis. As to the kind of experiment: Antibacterial activity against Porphyromonas gingivalis ATCC 33277 after 24 hrs. Conditions: ATCC 33277, 24 h. In a few lines: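 P. gingivalis grown anaerobically (N2-H2-CO2 80:10:10) at 37 °C in Todd-Hewitt broth with 0.001% hemin and 0.0001% vitamin K. Overnight culture diluted to OD660 0.2 and added 1:1 to serial dilutions of compound (80 to 5 μM). Vehicle-only and penicillin G controls. After 24 h, MIC taken as lowest concentration giving complete growth inhibition. Triplicate.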

The subject of test [2] is Streptococcus mutans. As to the kind of experiment: Antibacterial activity against Streptococcus mutans ATCC 25175 after 24 hrs. The settings on record: ATCC 25175, 24 h. In a few lines: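 S. mutans grown aerobically at 37 °C in Todd-Hewitt broth with 0.001% hemin and 0.0001% vitamin K. Overnight culture diluted to OD660 0.2 and mixed 1:1 with serial compound dilutions (80 to 5 μM). Vehicle-only and penicillin G controls included. MIC = lowest concentration with complete growth inhibition after 24 h. Triplicate.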

Test [3] deals with Porphyromonas gingivalis. As to the kind of experiment: Bactericidal activity against Porphyromonas gingivalis ATCC 33277 after 24 hrs. The settings on record: ATCC 33277, 24 h. In a few lines: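 For MBC, P. gingivalis was run as in the anaerobic broth MIC set-up (THBHK, 37 °C, 24 h, 80 to 5 μM). 10 μL from wells without visible growth was spread on solid medium. MBC was read from these subcultures. Penicillin G served as reference. Triplicate.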

Test [4] has as its system Streptococcus mutans. As to the kind of experiment: Bactericidal activity against Streptococcus mutans ATCC 25175 after 24 hrs. The settings on record: ATCC 25175, 24 h. In a few lines: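 MBC for S. mutans was run after the aerobic 37 °C THBHK microdilution (80 to 5 μM, 24 h). 10 μL aliquots from wells lacking visible growth were plated on solid medium to find the minimal bactericidal concentration. Penicillin G served as reference. Triplicate.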

In the next test the test system is Candida albicans. Description: Antifungal activity against Candida albicans ATCC 28366 assessed as growth inhibition at 80 uM after 24 hrs. In outline: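 C. albicans cultured aerobically at 37 °C in yeast nitrogen base with 0.5% glucose. Overnight culture diluted to OD660 0.2 and added 1:1 to compound dilutions, top level 80 μM. Vehicle-only and nystatin controls included. Growth inhibition scored after 24 h. Triplicate.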

What is called MIC is the smallest concentration in the dilution series that meets the test's criterion for growth inhibition. Higher therefore signals a less susceptible organism. One may read the MBC as the lowest tested concentration that kills the bacteria rather than only halting them. A high value points to less potent killing. Take `Cc1c(C(=O)O)c(O)cc2oc3cc(O)cc(CO)c3c12`: the MIC against Porphyromonas gingivalis [1] and against Streptococcus mutans [2] was above 80 µM throughout. In addition, the MBC with Porphyromonas gingivalis [3] and against Streptococcus mutans [4] was above 80 µM throughout. Besides, in the test with Candida albicans, the “growth inhibition (GI)” value was “inactive”.

Take `CCCCCc1cc(O)cc(O)c1Oc1cc(OC)cc(C(=O)CCCC)c1C(=O)OC`: the minimal inhibitory concentration (MIC) against Porphyromonas gingivalis [1] and against Streptococcus mutans [2] was 80 µM (≈ 35.6 µg/mL) each time. For the same compound, the figures for the MBC against Porphyromonas gingivalis [3] and in the test with Streptococcus mutans [4] were 80 µM (≈ 35.6 µg/mL) and above 80 µM, respectively. Also, the “growth inhibition (GI)” value in the test with Candida albicans is “inactive”.

`CCCCCc1c(Oc2cc(OC)cc3c2C(=O)OC3(CCCC)OC)c(O)cc(O)c1C(=O)O` (centres undefined): the MIC in the test on Porphyromonas gingivalis [1] and with Streptococcus mutans [2] was 80 µM (≈ 39.1 µg/mL) each time. Besides, the MBC with Porphyromonas gingivalis [3] and against Streptococcus mutans [4] was 80 µM (≈ 39.1 µg/mL) in each case. In the test with Candida albicans, the “growth inhibition (GI)” value was “inactive”.

In the case of `CCCCCc1c(Oc2cc(OC)cc(C(=O)CCCC)c2C(=O)OC)c(O)cc(O)c1C(=O)O`, the values for the MIC with Porphyromonas gingivalis [1] and in the test on Streptococcus mutans [2] were 40 µM (≈ 19.5 µg/mL) and 80 µM (≈ 39.1 µg/mL), respectively. The MBC in the test with Porphyromonas gingivalis [3] is 40 µM (≈ 19.5 µg/mL); in the test on Streptococcus mutans [4], above 80 µM. Moreover, the “growth inhibition (GI)” value with Candida albicans was “inactive”.

With `CCCCCc1cc(O)cc(O)c1Oc1cc(OC)cc2c1C(=O)OC2(O)CCCC` (centres undefined) [SAKISACAULON A], the MIC in the test on Porphyromonas gingivalis [1] was above 80 µM; in the test on Streptococcus mutans [2], 80 µM (≈ 34.4 µg/mL). Moreover, the results for the MBC against Porphyromonas gingivalis [3] and against Streptococcus mutans [4] were above 80 µM and 80 µM (≈ 34.4 µg/mL), respectively. Moreover, the “growth inhibition (GI)” value in the test with Candida albicans was “inactive”.

As to `CCC/C=C1\OC(=O)c2c(Oc3c(O)cc(O)cc3CCCCC)cc(OC)cc21`, the MIC against Porphyromonas gingivalis [1] was found to be 20 µM (≈ 8.25 µg/mL); in the test on Streptococcus mutans [2], 10 µM (≈ 4.12 µg/mL). The MBC in the test on Porphyromonas gingivalis [3] and against Streptococcus mutans [4] was 20 µM (≈ 8.25 µg/mL) in each case. The “growth inhibition (GI)” value in the test with Candida albicans was “inactive”.

As for `CCCCCc1c2c(cc(O)c1C(=O)O)OC(=O)c1c(cc(OC)cc1C(=O)CCCC)O2` [LOBARIC ACID], the MIC against Porphyromonas gingivalis [1] is 80 µM (≈ 36.5 µg/mL); against Streptococcus mutans [2] it was 20 µM (≈ 9.13 µg/mL). Besides, the MBC in the test with Porphyromonas gingivalis [3] and against Streptococcus mutans [4] was 80 µM (≈ 36.5 µg/mL) each time. Moreover, the “growth inhibition (GI)” value in the test with Candida albicans was “inactive”.

Regarding `Cc1c(C(=O)O)c(O)cc2oc3cc(O)cc(C(=O)O)c3c12`, the MIC against Porphyromonas gingivalis [1] and in the test on Streptococcus mutans [2] was above 80 µM throughout. The MBC against Porphyromonas gingivalis [3] and in the test on Streptococcus mutans [4] was above 80 µM throughout. Besides, the “growth inhibition (GI)” value in the test with Candida albicans is “inactive”.

Consider `COC(=O)c1c(C)cc(O)c(C)c1O` [ATRARIC ACID], for which the MIC in the test on Porphyromonas gingivalis [1] and in the test with Streptococcus mutans [2] was above 80 µM throughout. For the same compound, the MBC against Porphyromonas gingivalis [3] and against Streptococcus mutans [4] was above 80 µM throughout. For the same compound, the “growth inhibition (GI)” value with Candida albicans was “inactive”.

In the case of `CCCCCc1cc(O)cc(O)c1Oc1cc(OC)cc2c1C(=O)OC2(CCCC)OC` (centres undefined), the MIC with Porphyromonas gingivalis [1] and against Streptococcus mutans [2] was 80 µM (≈ 35.6 µg/mL) in each case. Besides, the MBC in the test on Porphyromonas gingivalis [3] and against Streptococcus mutans [4] was 80 µM (≈ 35.6 µg/mL) throughout. Also, the “growth inhibition (GI)” value in the test on Candida albicans was “inactive”.

`COC(=O)c1c(C)cc(O)c(C=O)c1O` [METHYL HAEMATOMMATE]: the MIC against Porphyromonas gingivalis [1] and against Streptococcus mutans [2] was above 80 µM each time. Further, the MBC in the test with Porphyromonas gingivalis [3] and with Streptococcus mutans [4] was above 80 µM throughout. For the same compound, in the test with Candida albicans, the “growth inhibition (GI)” value is “inactive”.

For `Cc1cc(O)cc2oc3cc(O)cc(CO)c3c12`, the MIC against Porphyromonas gingivalis [1] and against Streptococcus mutans [2] was above 80 µM throughout. In addition, the MBC in the test with Porphyromonas gingivalis [3] and with Streptococcus mutans [4] was above 80 µM in each case. Further, the “growth inhibition (GI)” value in the test with Candida albicans is “inactive”.

Turning to `CC1(C)S[C@@H]2[C@H](NC(=O)Cc3ccccc3)C(=O)N2[C@H]1C(=O)O` [PENICILLIN G], the results for the MIC against Porphyromonas gingivalis [1] and against Streptococcus mutans [2] were 0.29 µM (≈ 0.097 µg/mL) and 0.15 µM (≈ 0.0502 µg/mL), respectively. For the same compound, the MBC was 2.3 µM (≈ 0.769 µg/mL) against Porphyromonas gingivalis [3] and 4.7 µM (≈ 1.57 µg/mL) against Streptococcus mutans [4].

The record behind these values is ChEMBL document CHEMBL4004809, “Dibenzofurans and Pseudodepsidones from the Lichen Stereocaulon paschale Collected in Northern Quebec” (2017).
